# Reference: PubChem BioAssay AID602158 (Broad Institute, 2011)
# Inconclusive results are not listed. Calls of active or inactive are those of the source.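 Rule for the calls: active = half-maximal potency at or below twice the top valid dose in every separate test run, with falling signal; inconclusive = runs disagree, or flat 30 to 70% inhibition, or poor fit; inactive = inactive in every run, including rising signal.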
# Biological target: Serine/threonine-protein kinase 33 (Homo sapiens) (UniProt Q9BYT3)
# Experiment: inhibition of purified STK33 phosphorylating MBP – biochemical, ADP-Glo luminescence, dry powder, set 3, dose response (AID 602158)
# Details: purified STK33, MBP phosphorylation; for activity change, negative = inhibition: at 10 µM (top of the series)
# Procedure, shortened: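 Material – purified STK33 kinase enzyme · Buffer or medium – MOPS-based assay buffer, pH 7.0, with BSA and BME · Reagent – MBP substrate, ATP at Km · Schedule – 15 min enzyme–compound preincubation at room temperature, 60 min kinase reaction · Technique – ADP-Glo luminescence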
# Sequence of Serine/threonine-protein kinase 33 (Homo sapiens) (Q9BYT3 whole entry, looked up): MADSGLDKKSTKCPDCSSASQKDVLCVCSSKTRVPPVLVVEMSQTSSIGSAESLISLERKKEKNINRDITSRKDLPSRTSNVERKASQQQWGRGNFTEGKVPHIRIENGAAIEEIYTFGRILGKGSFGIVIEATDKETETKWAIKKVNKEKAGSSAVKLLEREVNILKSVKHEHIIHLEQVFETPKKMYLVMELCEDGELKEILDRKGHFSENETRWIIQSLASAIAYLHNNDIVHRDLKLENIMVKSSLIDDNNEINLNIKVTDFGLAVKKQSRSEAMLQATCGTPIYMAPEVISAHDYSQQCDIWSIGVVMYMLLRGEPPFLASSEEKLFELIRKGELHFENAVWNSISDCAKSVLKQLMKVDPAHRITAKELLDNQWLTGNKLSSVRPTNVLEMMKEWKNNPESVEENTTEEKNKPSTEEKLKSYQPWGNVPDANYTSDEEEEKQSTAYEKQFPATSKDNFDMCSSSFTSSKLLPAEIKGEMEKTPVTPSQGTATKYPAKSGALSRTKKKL
"activity change, negative = inhibition",AC50 [nM],Structure (SMILES)
inactive,,Cc1ccccc1C(=O)Nc1ccccc1-c1nc2ccccc2[nH]c1=O
,297,O=C(Nc1ccccc1-c1nc2ccccc2[nH]c1=O)c1ccc(Cl)cc1
inactive,,O=c1[nH]c2ccccc2nc1-c1ccccc1NCc1cccnc1
,4860,O=C(Nc1ccccc1-c1nc2ccccc2[nH]c1=O)c1ccccc1F
inactive,,O=C(Nc1ccccc1-c1nc2ccccc2[nH]c1=O)c1ccccc1Cl
inactive,,O=C(Nc1ccccc1-c1nc2ccccc2[nH]c1=O)c1cc2ccccc2s1
,7250,O=c1[nH]c2ccccc2nc1-c1ccccc1NS(=O)(=O)c1ccccc1
inactive,,O=C(Nc1ccccc1-c1nc2ccccc2[nH]c1=O)C1CC1
,522,O=C(Nc1ccccc1-c1nc2ccccc2[nH]c1=O)c1nccs1
,165,O=C(Nc1ccccc1-c1nc2ccccc2[nH]c1=O)c1ccccc1
inactive,,O=C(Nc1ccccc1-c1nc2cc3ccccc3cc2[nH]c1=O)c1cccs1
inactive,,CC(C)C(=O)Nc1ccccc1-c1nc2ccccc2[nH]c1=O
,2240,COc1cccc(C(=O)Nc2ccccc2-c2nc3ccccc3[nH]c2=O)c1
inactive,,O=C(Nc1ccccc1-c1nc2ccccc2[nH]c1=O)C1CCCC1
,1550,Cc1cccc(C(=O)Nc2ccccc2-c2nc3ccccc3[nH]c2=O)c1
inactive,,O=c1[nH]c2ccccc2nc1-c1ccccc1NS(=O)(=O)c1cccnc1
inactive,,O=c1[nH]c2ccccc2nc1-c1ccccc1NCC1CC1
inactive,,O=c1[nH]c2ccccc2nc1-c1ccccc1NCc1ccccc1
,1540,O=c1[nH]c2ccccc2nc1-c1ccccc1NCc1ccccn1
inactive,,COc1ccccc1C(=O)Nc1ccccc1-c1nc2ccccc2[nH]c1=O
,763,Cc1ccc(C(=O)Nc2ccccc2-c2nc3ccccc3[nH]c2=O)cc1
,380,O=C(Nc1ccccc1-c1nc2ccccc2[nH]c1=O)c1ccc(Cl)s1
inactive,,O=c1[nH]c2ccccc2nc1-c1ccccc1NCc1ccc(F)cc1
inactive,,O=c1[nH]c2ccccc2nc1-c1ccccc1NS(=O)(=O)c1cccs1
